In the library only some 5.9% were active in any assay of this set; here they are far more common.
Pf Dd2 inh: P. falciparum Dd2 growth inhibition. activity change, % at 10 µM. hit rate 2.3% among 94,000. SYBR Green, 72 h; stronger effect = lower value; in the data active = activity change below about -80%; inconclusive = no clear call, values can overlap the other calls
IDH1 mut inh: inhibitors of human IDH1 R132H; AID 624101; O75874; inhibition, % at 10 µM; IDH1 R132H reductase, diaphorase/resazurin fluorescence, 60 min; hit rate 0.18% among 70,000; in the data active = inhibition above about 34%; inconclusive = no clear call, values can overlap the other calls; inactive = below about 11%;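 also: 0% = DMSO and 100% = no enzyme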
GASC1 inh: blocks human GASC-1 (KDM4C) demethylase activity | GST-KDM4C 2-372, H3K9me3 peptide, LANCE TR-FRET | Q9H3R0 | hit rate 0.15% among 96,000 | inhibition, % at 12.5 µM | AID 720574;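 active = mean replicate inhibition above about 25%, with at least 55% of replicates also reaching it, limit read from the data, passing the limit was not always enough; inconclusive = only one of those two conditions met; inactive = neither condition met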
Target sequence (Q9H3R0 2-372 limits assumed): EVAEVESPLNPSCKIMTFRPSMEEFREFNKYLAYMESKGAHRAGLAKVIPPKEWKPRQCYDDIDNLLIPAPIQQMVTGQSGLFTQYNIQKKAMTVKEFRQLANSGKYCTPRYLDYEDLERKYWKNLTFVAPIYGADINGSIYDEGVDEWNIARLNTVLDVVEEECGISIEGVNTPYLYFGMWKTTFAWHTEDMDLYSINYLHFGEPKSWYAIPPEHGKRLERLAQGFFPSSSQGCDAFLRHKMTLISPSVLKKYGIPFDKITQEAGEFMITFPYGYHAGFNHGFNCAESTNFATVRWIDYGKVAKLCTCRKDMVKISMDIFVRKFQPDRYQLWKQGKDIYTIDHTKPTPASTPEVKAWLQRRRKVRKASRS
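reagent = H3K9me3 peptide substrate, Fe(II), 2-oxoglutarate | system = GST-tagged GASC-1 (JMJD2C) catalytic fragment, aa 2-372 | amount = enzyme final amount 10 nM | read-out = Fall in 671/618 emission ratio as inhibition | medium = HEPES buffer, pH 7.5, plus ascorbate | schedule = 30 min reaction, 60 min detection, RT | measured by = LANCE TR-FRET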
T cruzi growth-1: blocks T. cruzi growth in NIH3T3 culture | T. cruzi beta-gal in NIH3T3, GalScreen luminescence, 90 h | inhibition, % at 8.34 µM | hit rate 5.9% among 77,000;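 active = mean inhibition above about 93%, with at least 55% of replicates each passing it, limit read from the data, passing the limit was not always enough; inconclusive = only one of those two conditions holds; inactive = neither condition holds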
T cruzi growth-2: inhibitors of T. cruzi proliferation; T. cruzi beta-gal in NIH3T3, GalScreen luminescence, 90 h; inhibition, % at 8.35 µM; AID 651739; shares compounds with T cruzi growth-1; hit rate 72% among 5,600;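 active = mean replicate inhibition above about 95% and at least 55% of replicates individually reaching it, limit read from the data; inconclusive = only one of the two criteria is met; inactive = neither criterion is met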
T cruzi growth-3: Trypanosoma cruzi proliferation inhibition. shares compounds with T cruzi growth-1. hit rate 21% among 5,600. inhibition, % at 2.09 µM. AID 651740. T. cruzi beta-gal in NIH3T3, GalScreen luminescence, 90 h;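 active = mean inhibition above about 95%, with at least 55% of replicates also reaching it, limit read from the data; inconclusive = meets just one of the two conditions; inactive = meets neither condition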;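 also: plate controls were neutral control median for no effect and positive control median for full effect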
3T3 cytotox: kills mouse NIH/3T3 fibroblasts | cytotoxicity (signal decrease), % at 8.35 µM | NIH/3T3 viability, CellTiter-Glo ATP luminescence, 90 h | shares compounds with T cruzi growth-1 | AID 651742 | hit rate 14% among 5,600;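 active = mean signal decrease across replicates above about 35% based on untreated-well scatter, with enough replicates individually passing, limit read from the data; inconclusive = no rule stated though some were filed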;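 also: 0% = median of neutral control wells and 100% = median of positive control wells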
3T3 cytotox 2: cytotoxicity in mouse NIH/3T3 fibroblasts | shares compounds with T cruzi growth-1 | NIH/3T3 viability, CellTiter-Glo ATP luminescence, 90 h | inhibition, % at 24.9 µM | hit rate 56% among 5,600 | AID 651744;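 active = mean loss of cell viability signal at or above a set limit, and enough replicates individually reaching it; inconclusive = meets only the mean limit or only the replicate share; inactive = meets neither condition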;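 also: 0% = median of neutral control wells and 100% = median of positive control wells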
* marks the source's active call; other numbers are inactive results; ? = inconclusive; . = not tested or not shown; ! = a repeat was not active.

SMILES | Pf Dd2 inh | IDH1 mut inh | GASC1 inh | T cruzi growth-1 | T cruzi growth-2 | T cruzi growth-3 | 3T3 cytotox | 3T3 cytotox 2
Cc1cc(C)cc(OCC(=O)Nc2cc(-c3nc4cc(Cl)ccc4o3)ccc2C)c1 | . | 0 | . | . | . | . | . | .
CC(C)CC#Cc1ccc2c(c1)O[C@@H](CN(C)CC1CC1)[C@@H](C)CN([C@H](C)CO)S2(=O)=O | -48 | -3 | 3 | 107* | 105* | 52 | 38* | 103*
CC(CCC1(C)C(C)CCC2(CO)C(CO)=CCCC21)CC(=O)O (configuration not stated) | . | -1 | . | . | . | . | . | .
OC[C@H]1CC[C@@H]2O[C@H](CCc3ccc(-c4ccc(F)cc4)cc3)[C@@H](n3cc(C4CC4)nn3)C[C@@H]2O1 | -47 | . | . | . | . | . | . | .
Cc1noc(C)c1NC(=O)Nc1ccc2c(c1)C(=O)N([C@@H](C)CO)C[C@H](C)[C@H](CN(C)C(=O)Nc1ccc(C(F)(F)F)cc1)OCCCC[C@H](C)O2 | -63 | 0 | -2 | 110* | 96* | 78 | 3 | -9
C[C@@H]1CCCCO[C@H](CN(C)Cc2ccccc2)[C@H](C)CN([C@H](C)CO)C(=O)c2cc(NC(=O)Nc3ccc4c(c3)OCO4)ccc2O1 | -78 | 1 | 5 | 98* | 106* | 91 | 12 | 52*
C[C@@H]1CN([C@H](C)CO)C(=O)c2cc(NC(=O)Nc3ccc(C(F)(F)F)cc3)ccc2O[C@@H](C)CCCCO[C@@H]1CN(C)S(=O)(=O)c1ccccc1 | -59 | 3 | 2 | 90 | . | . | . | .
C[C@H]1CN([C@@H](C)CO)C(=O)c2cccc(NC(=O)c3cnccn3)c2O[C@H]1CN(C)Cc1ccc(C(=O)Nc2ccccc2N)cc1 | -30 | . | -2 | . | . | . | . | .
COc1ccc(C#Cc2ccc3c(c2)[C@H]2[C@H](CCN2S(=O)(=O)c2ccccc2F)[C@H](CO)N3C)cc1 | -21 | . | 0 | -10 | . | . | . | .
COCc1cn([C@H]2C[C@@H]3O[C@H](CO)CC[C@@H]3O[C@@H]2CCc2ccc(-c3ccc(OC)cc3)cc2)nn1 | -38 | . | . | . | . | . | . | .
Cc1nn(CC(=O)Nc2ccc(O)cc2)c(C)c1[N+](=O)[O-] | . | 0 | . | . | . | . | . | .
Cc1ccc(-c2ccc3c(c2)O[C@H](CN(C)Cc2ccncc2)[C@H](C)CN([C@@H](C)CO)S3(=O)=O)cc1 | -12 | . | 3 | 119* | 90 | 80 | ? | 99*
COc1cc(Cl)c(C)cc1NC(=O)CSC1=C(C#N)C(c2ccccc2F)CC(=O)N1 (configuration not stated) | . | 0 | . | . | . | . | . | .
C[C@H](CO)N1C[C@H](C)[C@@H](CN(C)Cc2ccc(C(=O)Nc3ccccc3N)cc2)Oc2c(NC(=O)c3ccncc3)cccc2C1=O | -46 | . | -1 | ? | 102* | 88 | 18 | 25*
COc1ccc(CN(C)C[C@H]2OCCCC[C@@H](C)Oc3ccc(NC(=O)Nc4ccc(OC)cc4)cc3C(=O)N([C@@H](C)CO)C[C@@H]2C)cc1 | -65 | -2 | . | 81 | . | . | . | .
C[C@H](CO)N1C[C@H](C)[C@H](CN(C)Cc2ccccc2)Oc2cc(C3=CCCCC3)ccc2S1(=O)=O | -9 | -2 | -1 | ? | 100* | 71 | 0 | 103*
CCC(=O)N1CCCCN2[C@@H](CO)[C@H](c3ccc(-c4cccnc4)cc3)[C@@H]2C1 | 36 | . | -1 | 100* | 96* | 68 | 13 | 29*
C[C@H](CO)N1C[C@H](C)[C@@H](CN(C)C(=O)CC2CC2)Oc2cc(C#CCC3CCCC3)ccc2S1(=O)=O | -66 | 3 | -2 | 116* | ? | 102* | 31 | 104*
C[C@@H]1CN([C@@H](C)CO)C(=O)c2cc(NS(=O)(=O)c3ccccc3)ccc2O[C@@H]1CN(C)Cc1ccc(C(F)(F)F)cc1 | 19 | 0 | -2 | 73 | . | . | . | .
Cc1ccc(-c2ccc3c(c2)O[C@@H](CN(C)C(=O)C2CCCCC2)[C@H](C)CN([C@H](C)CO)S3(=O)=O)cc1 | -79 | . | -2 | 112* | 101* | 87 | 21 | 107*
COc1ccc(CN(C)C[C@@H]2Oc3ccc(NS(=O)(=O)c4ccc(C)cc4)cc3CC(=O)N([C@H](C)CO)C[C@H]2C)cc1 | 12 | 0 | -4 | 110* | 114* | 106* | 6 | 1
COc1cccc(-c2ccc([C@@H]3[C@@H](CO)N4CCCCN(CC5CCOCC5)C[C@@H]34)cc2)c1 | -10 | . | . | 98* | 99* | 39 | 18 | 54*
C[C@@H]1CN([C@H](C)CO)C(=O)c2cc(C#Cc3ccccc3F)cnc2O[C@H]1CN(C)S(=O)(=O)c1ccccc1F | -43 | -6 | -1 | 114* | 110* | 90 | 39* | ?
O=C(CC1CCOCC1)Nc1ccc(I)cc1 | . | 0 | . | . | . | . | . | .
Cc1ccc(S(=O)(=O)N(C)C[C@H]2OCCCC[C@@H](C)Oc3ccc(NS(=O)(=O)c4ccccc4)cc3C(=O)N([C@H](C)CO)C[C@H]2C)cc1 | -83* | . | -1 | ? | 101* | 73 | 4 | -5
SMILES | Pf Dd2 inh | IDH1 mut inh | GASC1 inh | T cruzi growth-1 | T cruzi growth-2 | T cruzi growth-3 | 3T3 cytotox | 3T3 cytotox 2
CCn1c(SCC(=O)Nc2cccc(Cl)c2)nnc1-c1ccc(Cl)cc1Cl | . | 0 | . | . | . | . | . | .
COc1ccc(S(=O)(=O)Nc2cccc3c2O[C@H](CN(C)Cc2ccc(C(=O)O)cc2)[C@@H](C)CN([C@H](C)CO)C3=O)cc1 | 10 | 1 | 0 | -18 | . | . | . | .
CC(C)CC#Cc1ccc([C@@H]2[C@H]3CN(S(=O)(=O)Cc4ccccc4)CCCCN3[C@H]2CO)cc1 | -57 | . | 5 | 104* | 99* | 105* | 24 | 106*
C[C@@H]1CCCCO[C@H](CN(C)C(=O)Nc2ccc3c(c2)OCO3)[C@@H](C)CN([C@H](C)CO)C(=O)c2cc(NC(=O)Cc3ccccc3)ccc2O1 | -32 | . | 1 | 38 | . | . | . | .
C[C@H](CO)N1C[C@H](C)[C@H](CN(C)S(=O)(=O)c2ccccc2)Oc2cc(-c3cccc(F)c3)ccc2S1(=O)=O | -56 | . | -1 | 120* | 97* | 100* | 19 | 34*
C[C@@H]1CN([C@@H](C)CO)C(=O)c2cc(N(C)C)ccc2O[C@H]1CN(C)CC1CCCCC1 | 5 | 2 | 2 | 102* | -22 | -99 | -16 | -4
COc1ccc(-c2ccc([C@@H]3[C@H](CO)N4CCCCN(C(=O)c5ccc6c(c5)OCO6)C[C@@H]34)cc2)cc1 | -32 | . | -1 | 108* | ? | 58 | 21 | 104*
O=C(NCCCN1CCCC1=O)c1cc2ccccc2oc1=O | . | 0 | . | . | . | . | . | .
COc1ccc(Cl)cc1NC1=NC2CS(=O)(=O)CC2S1 (configuration not stated) | . | 0 | . | . | . | . | . | .

High-throughput results as filed in PubChem BioAssay.
